Test results as given in ChEMBL document CHEMBL3621102, “Structure-activity study of quinazoline derivatives leading to the discovery of potent EGFR-T790M inhibitors” (Eur J Med Chem, 2015).
One block for each compound: values may come before it. The source made the active and inactive calls. The rule behind the calls is not given here.

Assays:
[1] = molecular target: Epidermal growth factor receptor (Homo sapiens, UniProt P00533); assay: Inhibition of EGFR (unknown origin) by ELISA method
[2] = tested on: Mus musculus; assay: Toxicity in NCI-H1975 xenografted BALB/c mouse at 10 mg/kg po, qd for 7 days measured after drug cessation; type: organism-based; settings: in vivo, 168 h
Method in brief: (§1)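 Athymic mice bearing subcutaneous right-flank xenografts (2 × 10⁶ cells, dosed at 100–300 mm³; n = 6 per group; vehicle controls). Health was observed daily and body weight measured on indicated days. Body weight change (%) = (Wt/W0 − 1) × 100 against predosing weight, given as group mean ± SEM.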

[3] = tested on: Mus musculus; assay: Toxicity in NCI-H1975 xenografted BALB/c mouse assessed as body weight loss at 10 mg/kg po, qd for 21 days; type: organism-based; settings: in vivo, 504 h; method in brief: as §1
[4] = tested on: NCI-H1975; assay: Antiproliferative activity against human NCI-H1975 cells assessed as growth inhibition; type: functional
Method in brief: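 NCI-H1975 cells were grown in RPMI with 1 mM sodium pyruvate, 10% FBS and 1% penicillin-streptomycin, under humidified 5% CO₂ at 37 °C. Growth inhibition was read as GI₅₀.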

[5] = Toxicity in NCI-H1975 xenografted BALB/c mouse assessed as induction of mouse mortality at 10 mg/kg po, qd for days; type: organism-based; settings: in vivo
Method in brief: (§2)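 Athymic mice received 2 × 10⁶ NCI-H1975 cells subcutaneously in the right flank. When tumours reached 100–300 mm³, mice were randomised into control and treatment groups (n = 6 per group), and controls got vehicle alone. Health was checked daily, and body weight and tumour size were measured on set days during treatment.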

[6] = tested on: HCC827; assay: Antitumor activity against human HCC827 cells xenografted in BALB/c mouse assessed as tumor growth inhibition at 5 mg/kg po, qd for 12 days; type: functional, organism-based
Method in brief: (§3)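 Athymic mice received 2 × 10⁶ tumour cells subcutaneously in the right flank. At 100–300 mm³ they were randomised to control and treatment groups (n = 6); controls received vehicle alone. Tumour volume = length × width²/2 and RTV = Vt/V0.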

[7] = tested on: Mus musculus; assay: Toxicity in NCI-H1975 xenografted BALB/c mouse assessed as induction of exfoliative skin disorders at 20 mg/kg po, qd for 21 days; type: organism-based; settings: in vivo, 504 h; method in brief: as §1
[8] = tested on: Mus musculus; assay: Toxicity in human HCC827 cells xenografted BALB/c mouse assessed as induction of eye disease at 5 mg/kg po, qd for 12 days; type: organism-based; settings: in vivo, 288 h; method in brief: as §1
[9] = tested on: Mus musculus; assay: Toxicity in NCI-H1975 xenografted BALB/c mouse assessed as induction of eye diseases at 13 mg/kg po, qd for 21 days; type: organism-based; settings: in vivo, 504 h; method in brief: as §1
[10] = tested on: NCI-H1975; assay: Antitumor activity against human NCI-H1975 cells xenografted in BALB/c mouse assessed as tumor growth inhibition at 13 mg/kg po, qd for 21 days; type: functional, organism-based; method in brief: as §3
[11] = tested on: Mus musculus; assay: Toxicity in human HCC827 cells xenografted BALB/c mouse assessed as induction of exfoliative skin disorders at 5 mg/kg po, qd for 12 days; type: organism-based; settings: in vivo, 288 h; method in brief: as §1
[12] = Bioavailability in Sprague-Dawley rat at 1 mg/kg, iv incubated for 24 hrs by LC/MS/MS method; type: ADME, organism-based; settings: in vivo
Method in brief: (§4)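 Male Sprague-Dawley rats (n = 3) dosed once at 1 mg/kg iv via tail vein, or once at 5 mg/kg by oral gavage, using the same formulation. Serial blood samples were taken over 24 h. Plasma levels were measured by LC/MS/MS (C18 column, 10 mM ammonium formate-0.1% formic acid water/methanol 10/90, ESI positive). Parameters were derived by noncompartmental analysis.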

[13] = Elimination half-life in Sprague-Dawley rat at 1 mg/kg, iv incubated for 24 hrs by LC/MS/MS method; type: ADME, organism-based; settings: in vivo, read-out: beta t1/2 (converted); method in brief: as §4
[14] = tested on: Mus musculus; assay: Toxicity in NCI-H1975 xenografted BALB/c mouse assessed as induction of eye diseases at 20 mg/kg po, qd for 21 days; type: organism-based; settings: in vivo, 504 h; method in brief: as §1
[15] = tested on: Mus musculus; assay: Toxicity in human A431 cells xenografted BALB/c mouse assessed as induction of exfoliative skin disorders at 5 and 10 mg/kg po, qd for 18 days; type: organism-based, A-431; settings: in vivo, 432 h; method in brief: as §1
[16] = AUC (0 to infinity) in Sprague-Dawley rat at 1 mg/kg, iv by LC/MS/MS method; type: ADME, organism-based; set-up: dose 1 mg/kg, time infinity, route intravenous; settings: in vivo; method in brief: as §4
[17] = tested on: Mus musculus; assay: Toxicity in human HCC827 cells xenografted BALB/c mouse assessed as body weight loss at 5 mg/kg po, qd for 12 days; type: organism-based; settings: in vivo, 288 h; method in brief: as §1
[18] = Clearance in Sprague-Dawley rat at 1 mg/kg, iv incubated for 24 hrs by LC/MS/MS method; type: ADME, organism-based; settings: in vivo; method in brief: as §4
[19] = tested on: Mus musculus; assay: Toxicity in NCI-H1975 xenografted BALB/c mouse assessed as induction of exfoliative skin disorders at 13 mg/kg po, qd for 21 days; type: organism-based; settings: in vivo, 504 h; method in brief: as §1
[20] = tested on: Mus musculus; assay: Toxicity in human A431 cells xenografted BALB/c mouse assessed as induction of eye diseases at 5 and 10 mg/kg po, qd for 18 days; type: organism-based, A-431; settings: in vivo, 432 h; method in brief: as §1
[21] = tested on: A-431; assay: Antitumor activity against human A431 cells xenografted in BALB/c mouse assessed as tumor growth inhibition at 5 mg/kg po, qd for 18 days; type: functional, organism-based; method in brief: as §3
[22] = tested on: A-431; assay: Antitumor activity against human A431 cells xenografted in BALB/c mouse assessed as tumor growth inhibition at 10 mg/kg po, qd for 18 days; type: functional, organism-based; method in brief: as §3
[23] = Mean residence time in Sprague-Dawley rat at 1 mg/kg, iv incubated for 24 hrs by LC/MS/MS method; type: ADME, organism-based; settings: in vivo; method in brief: as §4
[24] = Apparent volume of distribution in Sprague-Dawley rat at 1 mg/kg, iv incubated for 24 hrs by LC/MS/MS method; type: ADME, organism-based; settings: in vivo, read-out: Vd(app); method in brief: as §4
[25] = tested on: Mus musculus; assay: Toxicity in human A431 cells xenografted BALB/c mouse assessed as body weight loss at 5 and 10 mg/kg po, qd for 18 days; type: organism-based, A-431; settings: in vivo, 432 h; method in brief: as §1
[26] = AUC (0 to 24 hrs) in Sprague-Dawley rat at 1 mg/kg, iv by LC/MS/MS method; type: ADME, organism-based; set-up: time < 24 hr, dose 1 mg/kg, route intravenous; settings: in vivo; method in brief: as §4
[27] = tested on: Mus musculus; assay: Toxicity in NCI-H1975 xenografted BALB/c mouse assessed as body weight change at 13 mg/kg po, qd for 21 days; type: organism-based; settings: in vivo, 504 h; method in brief: as §1
[28] = tested on: NCI-H1975; assay: Antitumor activity against human NCI-H1975 cells xenografted in BALB/c mouse assessed as tumor growth inhibition at 30 mg/kg po, qd for 21 days relative to control; type: functional, organism-based; method in brief: as §3
[29] = tested on: NCI-H1975; assay: Antitumor activity against human NCI-H1975 cells xenografted in BALB/c mouse assessed as tumor growth inhibition at 20 mg/kg po, qd for 21 days relative to control; type: functional; method in brief: as §3
[30] = Toxicity in NCI-H1975 xenografted BALB/c mouse assessed as induction of mouse mortality at 20 mg/kg po, qd for 7 days; type: organism-based; settings: in vivo; method in brief: as §2
[31] = tested on: Mus musculus; assay: Toxicity in NCI-H1975 xenografted BALB/c mouse assessed as body weight loss at 20 mg/kg po, qd for 21 days; type: organism-based; settings: in vivo, 504 h; method in brief: as §1

Sequence of Epidermal growth factor receptor (P00533 whole entry): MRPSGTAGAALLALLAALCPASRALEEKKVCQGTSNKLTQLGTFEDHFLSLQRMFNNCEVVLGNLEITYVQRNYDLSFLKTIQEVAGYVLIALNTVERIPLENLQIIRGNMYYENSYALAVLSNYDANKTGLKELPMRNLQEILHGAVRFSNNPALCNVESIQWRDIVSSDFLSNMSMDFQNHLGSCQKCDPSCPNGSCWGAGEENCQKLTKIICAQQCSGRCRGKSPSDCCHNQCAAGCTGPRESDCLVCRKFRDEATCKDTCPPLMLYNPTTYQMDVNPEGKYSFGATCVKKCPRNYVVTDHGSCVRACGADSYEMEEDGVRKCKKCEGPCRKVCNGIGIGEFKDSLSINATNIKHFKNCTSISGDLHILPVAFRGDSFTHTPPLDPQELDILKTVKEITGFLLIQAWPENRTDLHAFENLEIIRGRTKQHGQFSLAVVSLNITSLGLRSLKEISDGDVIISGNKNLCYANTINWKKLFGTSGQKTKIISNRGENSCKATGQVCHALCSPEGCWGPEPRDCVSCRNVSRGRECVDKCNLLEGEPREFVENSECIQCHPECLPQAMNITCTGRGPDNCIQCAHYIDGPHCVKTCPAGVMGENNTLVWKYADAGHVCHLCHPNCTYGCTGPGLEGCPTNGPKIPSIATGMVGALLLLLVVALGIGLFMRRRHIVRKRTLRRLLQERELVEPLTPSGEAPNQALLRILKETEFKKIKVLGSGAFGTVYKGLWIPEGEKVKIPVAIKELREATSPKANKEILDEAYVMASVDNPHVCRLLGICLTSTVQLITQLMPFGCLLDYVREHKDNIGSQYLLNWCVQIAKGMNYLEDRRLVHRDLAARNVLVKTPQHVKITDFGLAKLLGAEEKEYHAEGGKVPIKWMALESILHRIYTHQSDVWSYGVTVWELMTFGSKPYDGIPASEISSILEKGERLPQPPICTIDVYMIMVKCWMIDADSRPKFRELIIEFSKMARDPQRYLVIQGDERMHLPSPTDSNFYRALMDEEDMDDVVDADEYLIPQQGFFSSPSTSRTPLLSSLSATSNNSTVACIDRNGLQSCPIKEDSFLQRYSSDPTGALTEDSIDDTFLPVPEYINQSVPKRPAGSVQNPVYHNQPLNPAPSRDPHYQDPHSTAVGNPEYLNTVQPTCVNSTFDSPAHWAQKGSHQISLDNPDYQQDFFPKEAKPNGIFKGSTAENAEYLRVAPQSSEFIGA

Structure (SMILES): C#Cc1cccc(Nc2ncnc3cc(OCC)c(NC(=O)/C=C/CNC4CC4)cc23)c1
- IC50 [1]: 4.2 nM
- Activity [2]: Non-toxic
- Activity [3]: Toxic
- GI50 [4]: 16.5 nM
- mortality [5]: > 50%

- IC50 [1]: 6.5 nM
- bioavailability [12]: 83.5%
- half-life [13]: 3.15 h
- GI50 [4]: 10.2 nM
- AUC(0-inf) [16]: 662 ng·h/mL
- clearance [18]: 25.7 mL/min/kg
- MRT [23]: 3.88 h
- Vd [24]: 3.82 L/kg
- AUC(0-t) at 24 h [26]: 660 ng·h/mL
Structure (SMILES): O=C(/C=C/CNC1CC1)Nc1cc2c(Nc3ccc(F)c(Cl)c3)ncnc2cc1O[C@H]1CCOC1
- TGI [6]: Active
- Activity [7]: Non-toxic
- Activity [8]: Non-toxic
- Activity [9]: Non-toxic
- TGI [10]: Active
- Activity [11]: Non-toxic
- Activity [14]: Non-toxic
- Activity [15]: Non-toxic
- Activity [17]: Non-toxic
- Activity [19]: Non-toxic
- Activity [20]: Non-toxic
- TGI [21]: inactive
- TGI [22]: Active
- Activity [25]: Non-toxic
- Activity [27]: Non-toxic

Structure (SMILES): CN(C)C/C=C/C(=O)Nc1cc2c(Nc3ccc(F)c(Cl)c3)ncnc2cc1O[C@H]1CCOC1
- TGI [6]: Active
- TGI [28]: Active
- TGI [21]: Active

Structure (SMILES): C#Cc1cccc(Nc2ncnc3cc(OCC)c(NC(=O)/C=C/CN(C)C4CC4)cc23)c1
- IC50 [1]: 2.4 nM
- TGI [29]: Active
- GI50 [4]: 41 nM
- mortality at 168 h [30]: > 50%
- Activity [31]: Toxic
